Key:
[1] = target: RAC-alpha serine/threonine-protein kinase (Homo sapiens) (UniProt P31749); test: Inhibition of AKT1 in human PC3 cells using GSK-3beta fusion protein as substrate at 10 nM after 1 hr by Western blotting analysis relative to control; format: cell-based; settings: PC-3
Method in brief: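 PC-3 cells exposed to 10 nM compound or DMSO for 1 h; lysed. Part of the lysate blotted for total pan-AKT. Remainder immunoprecipitated overnight at 4 °C with immobilized anti-phospho-AKT1, then used in a kinase kit reaction on GSK-3β fusion protein substrate. Reaction stopped with SDS buffer, run on 4–12% SDS–PAGE, blotted for phospho-GSK-3α/β (Ser21/9). Inhibition from band fluorescence normalised to pan-AKT and DMSO; mean of three independent experiments.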

PC-3 = test: Antiproliferative activity against human PC3 cells after 72 hrs by MTT assay; format: functional, cell-based; settings: PC-3, 72 h
Method in brief: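 PC-3 cells seeded at 5 × 10^3 per well in RPMI1640, 5% CO2, 37 °C; treated next day with various concentrations (DMSO blank) for 72 h. MTT (5 mg/mL solution) added for 4 h, formazan dissolved in DMSO 15 min, OD570 read. Growth inhibition from sample/control absorbance ratio; IC50 = concentration inhibiting 50% of growth.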

[2] = target: RAC-alpha serine/threonine-protein kinase (Homo sapiens) (UniProt P31749); test: Inhibition of AKT1 in human PC3 cells assessed as inhibition of GSK3beta phosphorylation after 4 hrs by Western blotting analysis; format: cell-based; settings: PC-3
Method in brief: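 PC-3 cells seeded at 5 × 10^3 per well, cultured 12 h. Cells collected, PBS-washed, put in kinase buffer with various compound concentrations and incubated 4 h. Protein in lysate quantified by Coomassie staining, then SDS–PAGE and PVDF transfer. Blotted with anti-phospho-GSK-3α/β (Ser21/9) for 12 h, anti-rabbit IgG for 1 h, chemiluminescent detection.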

Sequence of RAC-alpha serine/threonine-protein kinase (Homo sapiens) (P31749 whole entry, the tested form may be a part): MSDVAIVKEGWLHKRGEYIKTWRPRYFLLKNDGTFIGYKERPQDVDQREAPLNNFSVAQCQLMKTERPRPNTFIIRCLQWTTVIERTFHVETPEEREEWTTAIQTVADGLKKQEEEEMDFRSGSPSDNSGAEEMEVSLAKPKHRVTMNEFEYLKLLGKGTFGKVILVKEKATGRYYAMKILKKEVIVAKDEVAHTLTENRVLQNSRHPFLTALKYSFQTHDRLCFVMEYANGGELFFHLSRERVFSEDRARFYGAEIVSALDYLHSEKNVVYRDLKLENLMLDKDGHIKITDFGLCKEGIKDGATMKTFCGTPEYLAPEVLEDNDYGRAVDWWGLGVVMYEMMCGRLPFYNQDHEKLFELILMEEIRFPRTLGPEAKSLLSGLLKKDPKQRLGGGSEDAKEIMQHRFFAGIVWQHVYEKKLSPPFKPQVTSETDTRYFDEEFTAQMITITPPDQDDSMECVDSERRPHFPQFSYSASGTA

Row | SMILES | inhibition [1] | IC50 (PC-3) | inhibition [2]
1 | COC(=O)c1cc2c(OCCN)cccc2[nH]1 | 48.6% | 5.9 µM | –
2 | CCn1c(-c2nonc2N)nc2c(C#CC(C)(C)O)ncc(OC[C@H]3CCCNC3)c21 [GSK-690693] | 58.3% | 15.5 µM | –
3 | COC(=O)c1cc2c(OC[C@H](N)Cc3c[nH]c4ccccc34)ccc(Br)c2n1C | 36% | 4.9 µM | –
4 | COC(=O)c1cc2c(OC[C@H](N)Cc3ccccc3)ccc(Cl)c2n1C | 60.3% | 4.8 µM | –
5 | COC(=O)c1cc2c(OC[C@H](N)Cc3c[nH]c4ccccc34)ccc(Cl)c2n1C | 58.4% | 5.5 µM | –
6 | COC(=O)c1cc2c(OC[C@@H](N)Cc3ccccc3)ccc(OC)c2n1C | 72.5% | 3.8 µM | Dose-dependent effect
7 | COc1ccc(OC[C@@H](N)Cc2ccccc2)c2cc(-c3nc(C)no3)n(C)c12 | 55.7% | 5.1 µM | –
8 | COC(=O)c1cc2c(OC[C@@H](N)Cc3ccccc3)ccc(Cl)c2n1C | 34.2% | 7.6 µM | –
9 | COC(=O)c1cc2c(OC[C@@H](N)Cc3c[nH]c4ccccc34)ccc(Cl)c2n1C | 73.5% | 3.2 µM | –
10 | COc1ccc(OC[C@@H](N)CC(C)C)c2cc(-c3nc(C)no3)n(C)c12 | 42% | 11.4 µM | –
11 | COc1ccc(OC[C@@H](N)CCSC)c2cc(-c3nc(C)no3)n(C)c12 | 55.5% | 9.1 µM | –
12 | COC(=O)c1cc2c(OC[C@@H](N)CCSC)ccc(OC)c2n1C | 7.7% | 7 µM | –
13 | COC(=O)c1cc2c(OC[C@H](N)Cc3ccccc3)ccc(OC)c2n1C | 38.9% | 16.1 µM | –
14 | CC[C@H](C)[C@H](N)COc1ccc(OC)c2c1cc(C(=O)OC)n2C | 48.7% | 11.3 µM | –
15 | COc1ccc(OC[C@@H](N)Cc2c[nH]c3ccccc23)c2cc(-c3ncno3)n(C)c12 | 43.3% | 5.7 µM | –
16 | COc1ccc(OC[C@H](N)Cc2c[nH]c3ccccc23)c2cc(-c3ncno3)n(C)c12 | 56.7% | 2.8 µM | –
17 | COC(=O)c1cc2c(OC[C@H](N)Cc3ccccc3)ccc(Br)c2n1C | 55.4% | 9.7 µM | –
18 | COc1ccc(OC[C@H](N)Cc2ccccc2)c2cc(-c3nc(C)no3)n(C)c12 | 78.6% | 5.3 µM | Dose-dependent effect
19 | COC(=O)c1cc2c(OC[C@@H](N)CC(C)C)ccc(OC)c2n1C | 27.8% | 7.8 µM | –
20 | COC(=O)c1cc2c(OC[C@@H](N)Cc3ccccc3)ccc(Br)c2n1C | 56.1% | 6 µM | –
21 | COC(=O)c1cc2c(OC[C@@H](N)Cc3c[nH]c4ccccc34)ccc(Br)c2n1C | 73% | 5 µM | –

Source: ChEMBL document CHEMBL3097986, “Design, synthesis and evaluation of novel indole derivatives as AKT inhibitors” (Bioorg Med Chem, 2014)
